# Cl transport mod = modulates chloride dependent transport by human KCC2; AID 1456; B-score of Tl+ flux slope (higher = more flux/activation; lower = inhibition) at 10 µM; KCC2 cells, thallium flux FluoZin-2 fluorescence; actives 2.2% (n = 190,000); Q9H2X9;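 active means thallium flux slope and its plate-corrected score both differing from the plate sample mean at a set confidence after two filtering rounds, in either direction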;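 further: slope of fluorescence scaled to starting intensity during 10 to 20 s after thallium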
# Dynein cargo inh = dynein cargo transport inhibition; z-score, hits read low; 3617.4 mouse cells, GR-EGFP nuclear translocation imaging; test concentration mostly 20 µM; stimulated with dexamethasone, 1 µM; active compounds read low; actives 0.47% (n = 220,000); AID 1381;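 active means plate z-score of nuclear minus cytoplasmic receptor signal below a set negative limit, without overly bright fluorescence or cell loss, cut at about -3.5 in these data, passing the limit was not always enough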;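 further: z-score of nuclear minus cytoplasmic ring GR-EGFP intensity difference per well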
#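 Medium: Induction medium lacking tetracycline, stripped serum | Probe or stimulus: 1.0 µM final dexamethasone stimulus | Schedule: 48 h induction, then 1 h compound, then 30 min agonist, 37 °C | Signal: Automated 10x imaging of fixed Hoechst-stained cells | Evaluation: Per-cell GR-EGFP intensity, nucleus versus surrounding cytoplasmic ring, well-averaged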
# p-CIP stab down = lowers stability of the mouse p/CIP coactivator protein. actives 0.01% (n = 290,000). AID 1984. F442A p/CIP-EGFP cells, EGFP fluorescence, 16 h. decrease of EGFP signal, % at 10 µM. Q05BA5;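 active means EGFP signal decrease of at least 30% at 10 µM or well 3 SD below plate mean, unless failing retest; inactive means the rest, including hits failing retest or dose response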
# ABCB6 inh 2 = blocks the human ABCB6 transporter | actives 0.19% (n = 360,000) | K562-ABCB6 porphyrin accumulation, flow cytometry, 1 h; active compounds read low | fluorescence ratio to DMSO, % at 10 µM | AID 602162;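 active means fluorescence ratio to DMSO below 75%, the collection mean minus 3 SD; inconclusive means too few cells collected in the well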;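 further: signal is porphyrin accumulated inside mitochondria; lower ratio means ABCB6 inhibition with less porphyrin fluorescence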
# Target sequence (Q9NP58 whole entry, looked up): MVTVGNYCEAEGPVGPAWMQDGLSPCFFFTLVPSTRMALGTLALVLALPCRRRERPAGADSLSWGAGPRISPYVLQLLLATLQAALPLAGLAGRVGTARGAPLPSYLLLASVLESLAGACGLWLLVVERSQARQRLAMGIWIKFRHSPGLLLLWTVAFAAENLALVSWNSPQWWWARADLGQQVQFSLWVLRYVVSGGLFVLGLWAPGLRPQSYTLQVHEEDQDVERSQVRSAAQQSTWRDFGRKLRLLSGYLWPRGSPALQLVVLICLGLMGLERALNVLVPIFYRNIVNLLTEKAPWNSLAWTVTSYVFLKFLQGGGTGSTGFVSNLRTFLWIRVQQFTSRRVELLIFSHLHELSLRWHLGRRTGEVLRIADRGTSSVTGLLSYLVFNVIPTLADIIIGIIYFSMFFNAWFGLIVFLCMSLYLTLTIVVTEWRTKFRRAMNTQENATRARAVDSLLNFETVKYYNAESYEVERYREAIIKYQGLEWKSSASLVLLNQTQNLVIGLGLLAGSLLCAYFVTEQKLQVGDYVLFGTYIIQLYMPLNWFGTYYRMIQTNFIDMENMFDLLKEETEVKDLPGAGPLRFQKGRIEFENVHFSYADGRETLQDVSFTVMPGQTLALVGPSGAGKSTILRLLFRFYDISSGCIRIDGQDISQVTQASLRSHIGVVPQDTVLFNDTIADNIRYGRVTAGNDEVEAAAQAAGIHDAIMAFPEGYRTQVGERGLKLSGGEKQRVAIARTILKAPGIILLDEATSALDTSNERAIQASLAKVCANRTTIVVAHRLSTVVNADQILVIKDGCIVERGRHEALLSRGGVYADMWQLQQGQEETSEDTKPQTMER
# V-ATPase pHluor = alters yeast V-ATPase proton transport; S. cerevisiae, pHLuorin cytosolic pH fluorescence; response, % at 10 µM; actives 0.37% (n = 350,000); in the data active means response mostly above about 7.3%, no sharp cut-off; inactive means mostly below about 5.4%; further: actives read high
# KCC2 secondary = confirmation of human KCC2 transport modulators | normalised thallium flux (F/F0 slope) at 10 µM | actives 15% (n = 3,700) | shares compounds with Cl transport mod | HEK293-KCC2, thallium flux, FluoZin2 fluorescence; active compounds read high;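 active means thallium flux slope above the same plate's solvent-only control mean plus 3 SD; inconclusive means the two replicate wells disagree; inactive means no significant difference from solvent-only control wells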
# KCC2 bumet counter = thallium flux persisting under bumetanide in KCC2 cells, counter-screen secondary assay; actives 49% (n = 3,700); shares compounds with Cl transport mod; AID 1714; HEK293-KCC2 + bumetanide/ouabain, thallium flux FluoZin2; active compounds read high; normalized thallium flux at 10 µM;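 active means thallium entry rate above the same plate's blocked-transporter control wells by more than 3 SD; inconclusive means the two repeat wells disagree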;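 further: raw slope of fluorescence over initial fluorescence between 10 and 20 s after thallium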
# KCC2 secondary2 = confirmation of human KCC2 transport modulators; shares compounds with Cl transport mod; HEK293-KCC2, thallium flux FluoZin2 fluorescence; actives lie on both sides; F/F0 rise rate, 10–20 s post-thallium; normalized thallium flux at 10 µM; actives 23% (n = 3,700);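 active means thallium flux slope more than 3 SD above or below the plate's solvent-only control mean, mostly below; inconclusive means the two repeat wells disagreed; inactive means no significant shift from solvent-only controls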
# HEK293 Tl flux = parental HEK flux effect, counter-screen | thallium flux rate (normalised fluorescence) at 10 µM | HEK293 parental cells, thallium flux FluoZin2, ouabain; baseline-ratio fluorescence slope, 10–20 s after thallium | actives 46% (n = 3,700) | shares compounds with Cl transport mod | AID 1716;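 active means thallium flux rate significantly above the same plate's solvent-only control wells, beyond their mean plus 3 SD; inconclusive means the two replicate wells gave conflicting results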
# KCC2 ouabain = confirmation of human KCC2 modulators with ouabain; shares compounds with Cl transport mod; HEK293-KCC2, thallium flux FluoZin2 fluorescence; bidirectional: low = inhibitor, high = activator; raw Tl+ flux slope (below DMSO = inhibition, above = activation) at 10 µM; actives 48% (n = 3,700); AID 1717;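 active means thallium flux slope beyond 3 SD from same-plate DMSO control mean in most replicates, usually higher, sometimes lower; inconclusive means repeat tests gave conflicting results; inactive means no significant difference from controls in most replicates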;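 further: slope of initial-normalized fluorescence between seconds 10 and 20 after thallium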
# HEK293 Tl flux2 = counter-screen for KCC2 modulators: effect in parental HEK293 cells. thallium flux slope at 10 µM. actives 33% (n = 3,700). AID 1718. shares compounds with Cl transport mod. thallium flux FluoZin-2 fluorescence slope;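 active means thallium flux slope above the same plate's solvent-control mean plus 3 SD in both duplicate wells; inconclusive means duplicate wells that disagreed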;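 further: run without ouabain in cells lacking the KCC2 cotransporter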
# Hits are given with their value; 0 = inactive; ? = inconclusive; - = no result given. Only a selection was taken, and hits are over-represented in it overall.
SMILES,Cl transport mod,Dynein cargo inh,p-CIP stab down,ABCB6 inh 2,V-ATPase pHluor,KCC2 secondary,KCC2 bumet counter,KCC2 secondary2,HEK293 Tl flux,KCC2 ouabain,HEK293 Tl flux2
CN1C(=O)C(N=Nc2ccccc2C(=O)O)N(C)C1=S (stereo not drawn),-4.7,0,0,0,0,0,0.0017,?,0.0054,0.015,0
Cc1ccsc1C(=O)OCc1nc2ccccc2c(=O)[nH]1,-,0,0,0,0,0,0,0,0,0,?
COc1ccc(-c2cc(NC=O)c3ncc(-c4cccc(C(=O)NCCN(C)C)c4)n3c2)c(OC)c1,-,-,-,0,-,-,-,-,-,-,-
O=C(CSc1nnc(Cn2nnc(-c3ccccc3)n2)n1-c1ccccc1)Nc1ccccc1,0,0,0,0,0,-,-,-,-,-,-
O=C(Nc1cccc(Cl)c1)N1CCN(Cc2ccccc2)CC1,-4.6,0,0,0,0,0,0,0,0,0.029,?
CC(C)Cc1cc(C(=O)Nc2sc3c(c2C#N)CCCC3)no1,4.07,0,0,0,0,0,0.0188,0,?,?,?
Cc1nc(NC(=O)c2ccco2)sc1C(=O)Nc1ccc(Br)cc1,-5.26,0,0,0,0,0,0,?,0,0,0
Cc1cc(C)cc(N(CC(=O)NC2CCC(C)CC2)S(=O)(=O)c2c(C)[nH]c(=O)[nH]c2=O)c1 (stereo not drawn),0,0,0,0,0,-,-,-,-,-,-
CC1(C)COCN1S(=O)(=O)c1ccc(C(=O)Nc2nnc(-c3ccc(Cl)s3)o2)cc1,15,0,0,-,-,?,0.04,0,?,0.035,0
O=C(CNC(=O)c1ccc(Cl)cc1Cl)OCc1nnc(-c2ccccc2)o1,-,-,-,0,0,-,-,-,-,-,-
CCOC(=O)C(=O)N1CCC(C(=O)OCC)CC1,0,0,0,0,0,-,-,-,-,-,-
COc1cccc(/C=C2\SC(=S)NC2=O)c1OS(=O)(=O)c1ccc(NC(C)=O)cc1,-5.85,0,0,0,0,?,0,?,0.00553,0.0142,0
COc1ccc(-n2c(C)nc3cc(C(=O)NCCN4CCOCC4)ccc32)cc1,-6.35,0,0,0,0,0,0,0,0,0,0
COc1cc(/C=C/C(=O)C2C(=O)C=C(C)OC2=O)cc(OC)c1O (stereo not drawn),0,0,0,0,0,-,-,-,-,-,-
COc1cccc(NC(=S)NNC(=O)Cn2nc(C(F)(F)F)cc2C)c1,0,0,0,0,0,-,-,-,-,-,-
COc1ccccc1NC(=S)NC(=O)c1c(-c2ccccc2Cl)noc1C,3.7,0,0,0,0,0,0.028,0,?,0.03,?
Cc1cc2ncn(/N=C/c3ccc([N+](=O)[O-])s3)c2cc1C,0,0,0,0,0,-,-,-,-,-,-
Cc1ccccc1CN1CCC(N2CCC(C(=O)NCC3CCCO3)CC2)CC1 (stereo not drawn),-,-,0,0,0,-,-,-,-,-,-
O=C(Cn1ccc2ccccc2c1=O)NCCC(=O)N1CCN(c2cccc(Cl)c2)CC1,-2.8,0,0,0,0,0,0,0,0,?,0
O=C1/C(=C/c2ccccn2)COc2ccccc21,0,0,0,0,0,-,-,-,-,-,-
CCC(C)[C@H](NC(=O)NCc1cccc(OC)c1)C(=O)OC (stereo partly drawn),0,0,0,0,0,-,-,-,-,-,-
Cc1ccc(CSC2=NCCN2S(=O)(=O)c2ccc(F)cc2)cc1,-,-,0,0,0,-,-,-,-,-,-
Cc1cc(NC(=O)c2cc(S(=O)(=O)N3CCCCC3)ccc2C)no1,-,-,-,0,0,-,-,-,-,-,-
CC(C)C[C@@H]1COc2cccc(N3CCC[C@H]3CO)c2S(=O)(=O)N1,-,-,-,0,-,-,-,-,-,-,-
O=C(O)CCNc1cc2ccccc2cc1C(=O)O,5.55,0,0,0,0,0,0,0,0,0,0
SMILES,Cl transport mod,Dynein cargo inh,p-CIP stab down,ABCB6 inh 2,V-ATPase pHluor,KCC2 secondary,KCC2 bumet counter,KCC2 secondary2,HEK293 Tl flux,KCC2 ouabain,HEK293 Tl flux2
CCOC(=O)c1ccc(NC(=O)COC(=O)Cc2csc(-c3ccccc3)n2)cc1,-4.9,0,0,0,0,0.0061,0.015,?,0.011,0.016,0
Cc1onc(-c2ccccc2Cl)c1C(=O)NC(=S)Nc1ccccc1F,54,0,0,0,0,0.015,0.099,0,0.044,0.041,0.013
O=C(O)CSc1nnc(CSc2nc3ccccc3s2)n1-c1ccccc1,0,0,0,0,0,-,-,-,-,-,-
Cc1c(Cl)cccc1Nc1ccccc1C(=O)O,4.6,0,0,0,0,?,0.0241,0,0.0125,?,0
COCCSc1nnc(NC(=O)C2CC(=O)N(CCc3ccc(F)cc3)C2)s1 (stereo not drawn),-,-,0,0,0,-,-,-,-,-,-
CCOC(=O)Cc1csc(NC(=O)Cc2ccc(Cl)cc2)n1,0,0,0,0,0,-,-,-,-,-,-
NS(=O)(=O)c1ccc(CCNC(=O)CSc2nc3c(sc(=S)n3-c3ccccc3)c(=O)[nH]2)cc1,-,-,-,0,-,-,-,-,-,-,-
O=C(Nc1nc(-c2ccccn2)cs1)C1CC(=O)N(c2ccc3c(c2)OCCO3)C1 (stereo not drawn),-3,0,0,0,0,0,0,0,0,0.0178,0.0111
CCOC(=O)c1sc2nc[nH]c(=O)c2c1C,5.8,0,0,0,0,0,0,0,0,0,?
CCOC(=O)c1cc2c(ccn2C)n1CC(=O)N1CCC(Cc2ccccc2)CC1,-5.9,0,0,0,0,0,0,?,0,0.016,0
O=C(COc1ccccc1)Nc1nnc(-c2ccc3c(c2)CCCC3)o1,8.82,0,0,0,0,?,0.0606,0,0.0243,0.0415,0.0123
O=C(c1cccc(F)c1)N1CCC(c2nc3ccccc3s2)CC1,0,0,0,0,0,-,-,-,-,-,-
O=C(N/N=C/c1ccco1)c1ccncc1,0,0,0,0,0,-,-,-,-,-,-
O=C(Cn1nc(-c2ccccc2)ccc1=O)NCc1ccc2c(c1)OCO2,-3.3,0,0,0,0,0,?,0.025,0,?,0
CCC(C)(C)NC(=O)C(c1ccc(OC)cc1)N(C(=O)CCC(=O)Nc1cc(C)on1)c1ccc(F)cc1 (stereo not drawn),-,-,0,0,0,-,-,-,-,-,-
O=C(COc1ccccc1)NC(=S)Nc1ccc2c3c(cccc13)CC2,-,0,0,0,0,-,-,-,-,-,-

# Compound activity deposited in PubChem BioAssay by several laboratories.
